Experimental data from ChEMBL document CHEMBL4425127 (J Med Chem, 2016).
Calls of active or inactive are those of the source. The rule behind the calls is not given here.

Tests used:
[1] = Inhibition of recombinant Influenza A virus (A/Moscow/10/99(H3N2)) Neuraminidase N2 expressed in baculovirus infected insect cells using 4-MU-NANA as substrate preincubated for 30 mins followed by substrate addition by microplate reader analysis; set-up: species or system Influenza A virus (A/Moscow/10/1999(H3N2))
Method in brief: (§1)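 Purified recombinant NA, with activity pre-set to roughly 10–50 nM in PBS, preincubated with serial 5-fold inhibitor dilutions in PBS (top 1 mM) at 37 °C for 30 min. MUNANA solution (167 μM, PBS) then added. Fluorescence read at ex 355/em 460 nm.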

[2] = system: MDCK; assay: Cytotoxicity against MDCK cells assessed as reduction in cell viability after 72 hrs by MTT assay; format: cell-based, Canis lupus familiaris; conditions: dog
[3] = system: Influenza A virus; assay: Antiviral activity against Influenza A virus (A/Anhui/1/2013(H7N9)) expressing A/Puerto Rico/8/34(H1N1) genes infected in MDCK cells assessed as reduction in viral replication after 72 hrs by hemagglutination test; format: functional, organism-based
[4] = Inhibition of recombinant Influenza A virus (A/Anhui/1/2013(H7N9)) Neuraminidase N9 expressed in baculovirus infected insect cells using 4-MU-NANA as substrate preincubated for 30 mins followed by substrate addition by microplate reader analysis; method in brief: as §1
[5] = system: Influenza A virus H3N2; assay: Antiviral activity against Influenza A virus (A/Moscow/10/99(H3N2)) expressing A/Puerto Rico/8/34(H1N1) genes infected in MDCK cells assessed as reduction in viral replication after 72 hrs by hemagglutination test; format: functional, organism-based, A/Moscow/10/1999(H3N2)
[6] = system: Influenza A virus; assay: (§2) Antiviral activity against Influenza A virus (A/Puerto Rico/8/34(H1N1)) infected in Balb/c mouse assessed as respiratory epithelium desquamation at 20 mg/kg qd administered intranasally as single dose at 2 hrs post infection measured after 7 days post infection by hematoxylin and eosin staining based microscopic analysis; format: functional, organism-based; conditions: A/Puerto Rico/8/1934(H1N1)
[7] = system: Influenza A virus; assay: as §2, with “bronchial wall thickening in lungs” for “respiratory epithelium desquamation”; format: functional, organism-based; conditions: A/Puerto Rico/8/1934(H1N1)
[8] = system: Influenza A virus; assay: Antiviral activity against Influenza A virus (A/Puerto Rico/8/34(H1N1)) infected in Balb/c mouse assessed as protection against lethal virus challenge by measuring mouse survival at 5 to 10 mg/kg qd administered intranasally for 7 days starting from 1 day post infection measured for 14 days; format: functional, organism-based; conditions: A/Puerto Rico/8/1934(H1N1)
Method in brief: (§3)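 BALB/c mice (6 per group) inoculated intranasally under anaesthesia with 10^5 pfu in 40 μL PBS. Inhibitor given intranasally in 40 μL PBS, either daily for 7 days from day 1 or once at 2 h pi; PBS-treated infected and uninfected controls. Weight and survival followed for 14 days; death counted at 25% weight loss or moribund. Mantel–Cox test.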

[9] = system: Influenza A virus; assay: Antiviral activity against Influenza A virus (A/Puerto Rico/8/34(H1N1)) infected in MDCK cells assessed as plaque reduction after 72 hrs by toluidine blue staining based method; format: functional, A/Puerto Rico/8/1934(H1N1)
[10] = system: Influenza A virus; assay: Antiviral activity against Influenza A virus (A/Puerto Rico/8/34(H1N1)) infected in Balb/c mouse assessed as protection against lethal virus challenge by measuring body weight at 5 to 10 mg/kg qd administered intranasally for 7 days starting from 1 day post infection measured for 14 days; format: functional, organism-based; conditions: A/Puerto Rico/8/1934(H1N1); method in brief: as §3
[11] = system: Influenza A virus H3N2; assay: Induction of viral aggregation in Influenza A virus (A/Moscow/10/99(H3N2)) at 1 mM after 3 hrs by transmission electron microscopic analysis; format: functional, organism-based; conditions: A/Moscow/10/1999(H3N2)
Method in brief: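 Virus (10^7 pfu in 150 μL DMEM) incubated at 37 °C for 3 h with 10 μL of 1 mM inhibitor stock in PBS, or without; then processed for transmission electron microscopy.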

[12] = system: Influenza A virus; assay: Antiviral activity against Influenza A virus (A/Puerto Rico/8/34(H1N1)) infected in Balb/c mouse assessed as immune cell infiltration in lungs at 5 mg/kg qd administered intranasally for 7 days starting from 1 day post infection by hematoxylin and eosin staining based microscopic analysis; format: functional, organism-based; conditions: A/Puerto Rico/8/1934(H1N1)
[13] = system: Influenza A virus; assay: as §2, with “immune cell infiltration in lungs” for “respiratory epithelium desquamation”; format: functional, organism-based; conditions: A/Puerto Rico/8/1934(H1N1)
[14] = system: Influenza A virus; assay: Antiviral activity against Influenza A virus (A/Puerto Rico/8/34(H1N1)) infected in Balb/c mouse assessed as bronchial wall thickening in lungs at 5 mg/kg qd administered intranasally for 7 days starting from 1 day post infection by hematoxylin and eosin staining based microscopic analysis; format: functional, organism-based; conditions: A/Puerto Rico/8/1934(H1N1)
[15] = system: Influenza A virus; assay: (§4) Antiviral activity against Influenza A virus (A/Puerto Rico/8/34(H1N1)) infected in Balb/c mouse assessed as protection against lethal virus challenge by measuring body weight at 20 mg/kg administered intranasally as single dose at 2 hrs post infection measured up to 14 days post treatment relative to control; format: functional, A/Puerto Rico/8/1934(H1N1); method in brief: as §3
[16] = system: Influenza A virus; assay: Antiviral activity against Influenza A virus (A/Puerto Rico/8/34(H1N1)) assessed as decrease in lung lesions at 20 mg/kg qd administered intranasally as single dose at 2 hrs post infection measured after 7 days post infection by hematoxylin and eosin staining based microscopic analysis; format: functional, organism-based; conditions: A/Puerto Rico/8/1934(H1N1)
[17] = system: Influenza A virus; assay: Antiviral activity against Influenza A virus (A/Puerto Rico/8/34(H1N1)) infected in Balb/c mouse assessed as respiratory epithelium desquamation at 5 mg/kg qd administered intranasally for 7 days starting from 1 day post infection by hematoxylin and eosin staining based microscopic analysis; format: functional, organism-based; conditions: A/Puerto Rico/8/1934(H1N1)
[18] = system: Influenza A virus; assay: as §4, with “mouse survival” for “body weight”; format: functional, A/Puerto Rico/8/1934(H1N1); method in brief: as §3
[19] = Half life in Sprague-Dawley rat at 6 umol/kg, iv by HPLC analysis; format: ADME, organism-based; conditions: in vivo
Method in brief: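 Rats (n = 5) received a single tail-vein injection in physiological saline. Plasma levels measured by HPLC, using a reversed-phase C18 gradient with ammonium-containing aqueous/acetonitrile eluents over 5 min at 0.6 mL/min.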

[20] = Aqueous solubility of compound; format: physicochemical; conditions: buffer
[21] = system: Influenza A virus; assay: Antiviral activity against Influenza A virus (A/Puerto Rico/8/34(H1N1)) assessed as decrease in lung lesions at 10 mg/kg qd administered intranasally for 7 days starting from 1 day post infection by hematoxylin and eosin staining based microscopic analysis; format: functional, organism-based; conditions: A/Puerto Rico/8/1934(H1N1)
[22] = biological target: Neuraminidase (Influenza A virus (A/Memphis/1/1971(H3N2))) (UniProt P03471); assay: Binding affinity to recombinant Influenza A virus (A/Moscow/10/99(H3N2)) Neuraminidase N2 expressed in baculovirus infected insect cells at 100 to 1000 nM measured up to 160 sec by surface plasmon resonance analysis
Method in brief: (§5)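 NA covalently immobilised on CM5 chip by amine coupling. Analyte passed over at several concentrations in running buffer. BSA served as negative control protein. Constants from a steady-state affinity model; triplicate experiments.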

[23] = Binding affinity to recombinant Influenza A virus (A/Moscow/10/99(H3N2)) Neuraminidase N2 expressed in baculovirus infected insect cells measured up to 400 sec by surface plasmon resonance analysis; set-up: species or system Influenza A virus (A/Moscow/10/1999(H3N2)); method in brief: as §5
[24] = Influenza A virus, A/Moscow/10/1999(H3N2), MDCK, 72 h, read-out: EC50

Sequence of Neuraminidase (Influenza A virus (A/Memphis/1/1971(H3N2))) (P03471 whole entry): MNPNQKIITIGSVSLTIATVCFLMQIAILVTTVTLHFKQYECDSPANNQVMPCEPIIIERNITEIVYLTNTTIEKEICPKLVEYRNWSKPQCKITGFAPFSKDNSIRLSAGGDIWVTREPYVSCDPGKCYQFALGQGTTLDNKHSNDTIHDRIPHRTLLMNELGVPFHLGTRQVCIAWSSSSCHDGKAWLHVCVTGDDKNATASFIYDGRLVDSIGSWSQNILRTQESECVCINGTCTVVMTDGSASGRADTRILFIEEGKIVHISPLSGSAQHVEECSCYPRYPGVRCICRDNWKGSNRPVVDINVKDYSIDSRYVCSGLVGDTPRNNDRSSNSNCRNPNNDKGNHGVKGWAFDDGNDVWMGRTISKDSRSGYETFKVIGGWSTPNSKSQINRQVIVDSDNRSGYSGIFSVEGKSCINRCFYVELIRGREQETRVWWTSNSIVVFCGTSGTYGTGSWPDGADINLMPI

With `CCC(CC)O[C@@H]1C=C(C(=O)O)C[C@H](N)[C@H]1NC(C)=O` [OSELTAMIVIR CARBOXYLATE] the IC50 [1] was 0.4 nM, the Activity [2] was “Non-Toxic” and the EC50 [3] was 12.3 nM. It also gave an IC50 [4] of 0.8 nM and an EC50 [5, 24] of 7.1 nM.

With `CC(=O)N[C@H]1[C@H]([C@H](OC(=O)NCCOCCOCCOCCOCCOCCOCCOCCOCCOCCOCCOCCOCc2cn(CC(Cn3cc(COCCOCCOCCOCCOCCOCCOCCOCCOCCOCCOCCOCCNC(=O)O[C@@H]([C@@H]4OC(C(=O)O)=C[C@H](NC(=N)N)[C@H]4NC(C)=O)[C@H](O)CO)nn3)(Cn3cc(COCCOCCOCCOCCOCCOCCOCCOCCOCCOCCOCCOCCNC(=O)O[C@@H]([C@@H]4OC(C(=O)O)=C[C@H](NC(=N)N)[C@H]4NC(C)=O)[C@H](O)CO)nn3)Cn3cc(COCCOCCOCCOCCOCCOCCOCCOCCOCCOCCOCCOCCNC(=O)O[C@@H]([C@@H]4OC(C(=O)O)=C[C@H](NC(=N)N)[C@H]4NC(C)=O)[C@H](O)CO)nn3)nn2)[C@H](O)CO)OC(C(=O)O)=C[C@@H]1NC(=N)N` (stereo partly drawn) the Activity [6] was “Active”, the Activity [7] was “Active” and the IC50 [1] was 2.8 nM. For the same compound, the Activity [8] was “Active”, the Activity [9] was less than 4 nM and the Activity [10] was “Active”. For the same compound, the Activity [11] was “inactive”, the Activity [12] was “Active” and the Activity [2] was “Non-Toxic”. For the same compound, the Activity [13] was “Active”, the Activity [14] was “Active” and the Activity [15] was 100%. The Activity [16] was “Active”, the Activity [17] was “Active” and the EC50 [3] was 1.2 nM. The Activity [18] was 100%, the half-life [19] was 1.2 h and the solubility [20] was “Soluble”. For the same compound, the IC50 [4] was 0.8 nM, the EC50 [5, 24] was 3.5 nM and the Activity [21] was “Active”.

In the case of `COCCOCCOCCOCCOCCOCCOCCOCCOCCOCc1cn(CC(Cn2cc(COCCOCCOCCOCCOCCOCCOCCOCCOCCOC)nn2)(Cn2cc(COCCOCCOCCOCCOCCOCCOCCOCCOCCOC)nn2)Cn2cc(COCCOCCOCCOCCOCCOCCOCCOCCOCCOC)nn2)nn1`, the Activity [2] is reported as “Non-Toxic”, the Activity [22] is reported as “inactive” and the EC50 [5] is reported as “Not Active”.

With `CC(=O)N[C@H]1[C@H]([C@H](OC(=O)NCCOCCOCCOCc2cn(CC(Cn3cc(COCCOCCOCCNC(=O)O[C@@H]([C@@H]4OC(C(=O)O)=C[C@H](NC(=N)N)[C@H]4NC(C)=O)[C@H](O)CO)nn3)(Cn3cc(COCCOCCOCCNC(=O)O[C@@H]([C@@H]4OC(C(=O)O)=C[C@H](NC(=N)N)[C@H]4NC(C)=O)[C@H](O)CO)nn3)Cn3cc(COCCOCCOCCNC(=O)O[C@@H]([C@@H]4OC(C(=O)O)=C[C@H](NC(=N)N)[C@H]4NC(C)=O)[C@H](O)CO)nn3)nn2)[C@H](O)CO)OC(C(=O)O)=C[C@@H]1NC(=N)N` (stereo partly drawn) the IC50 [1] was 6.2 nM, the Kd [23] was 2.2 nM and the solubility [20] was “Soluble”. The IC50 [4] was 2.5 nM.
